One assay relates to Enterococcus faecalis. Nature of the assay: Antimicrobial activity against Enterococcus faecalis ATCC 19433 assessed as reduction in microbial growth measured after 20 hrs by CLSI based broth microdilution method. The assay is classed as functional. Summed up: (§1)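 Broth microdilution per CLSI in cation-adjusted Mueller-Hinton broth. Two-fold serial dilutions from 256 to 0.25 μg/mL, inoculum about 5 × 10⁵ CFU/mL. Read after 20 h at 37 °C. MIC is the lowest concentration with no visible growth. Run in duplicate.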

For assay [1], the system named is Staphylococcus aureus. Nature of the assay: Antimicrobial activity against Staphylococcus aureus ATCC 25923 assessed as reduction in microbial growth measured after 20 hrs by CLSI based broth microdilution method. The assay is classed as functional. Summed up: as §1
Assay [2] relates to Staphylococcus aureus. Nature of the assay: Antimicrobial activity against Staphylococcus aureus ATCC 29213 assessed as reduction in microbial growth measured after 20 hrs by CLSI based broth microdilution method. The assay is classed as functional. Summed up:
as §1

The subject of assay [3] is Streptococcus pneumoniae. Nature of the assay: Antimicrobial activity against Streptococcus pneumoniae ATCC 49619 assessed as reduction in microbial growth measured after 20 hrs by CLSI based broth microdilution method. The assay is classed as functional.
In the next assay the test system is Klebsiella pneumoniae. Description: Antimicrobial activity against Klebsiella pneumoniae ATCC 700603 assessed as reduction in microbial growth measured after 20 hrs by CLSI based broth microdilution method. The assay is classed as functional. In outline:
as §1

Another assay has as its system Acinetobacter baumannii. Description: Antimicrobial activity against Acinetobacter baumannii ATCC 19606 assessed as reduction in microbial growth measured after 20 hrs by CLSI based broth microdilution method. The assay is classed as functional. Summed up: as §1
Another assay has as its system Pseudomonas aeruginosa. Description: Antimicrobial activity against Pseudomonas aeruginosa ATCC 27853 assessed as reduction in microbial growth measured after 20 hrs by CLSI based broth microdilution method. The assay is classed as functional. Summed up:
as §1

The test system of a further assay is Enterobacter cloacae. Nature of the assay: Antimicrobial activity against Enterobacter cloacae ATCC 13047 assessed as reduction in microbial growth measured after 20 hrs by CLSI based broth microdilution method. The assay is classed as functional. In outline:
as §1

A further assay deals with Escherichia coli. Description: Antimicrobial activity against Escherichia coli ATCC 25922 assessed as reduction in microbial growth measured after 20 hrs by CLSI based broth microdilution method. The assay is classed as functional. Summed up:
as §1

Assay [4] relates to Staphylococcus epidermidis. Description: Antimicrobial activity against Staphylococcus epidermidis ATCC 12228 assessed as reduction in microbial growth measured after 20 hrs by CLSI based broth microdilution method. The assay is classed as functional.
In assay [5] the test system is Staphylococcus saprophyticus. Nature of the assay: Antimicrobial activity against Staphylococcus saprophyticus ATCC 15305 assessed as reduction in microbial growth measured after 20 hrs by CLSI based broth microdilution method. The assay is classed as functional.
For another assay, the system named is Streptococcus pyogenes. Description: Antimicrobial activity against Streptococcus pyogenes ATCC 19615 assessed as reduction in microbial growth measured after 20 hrs by CLSI based broth microdilution method. The assay is classed as functional.
The test system of a further assay is Streptococcus agalactiae. Nature of the assay: Antimicrobial activity against Streptococcus agalactiae ATCC 12386 assessed as reduction in microbial growth measured after 20 hrs by CLSI based broth microdilution method. The assay is classed as functional.
Assay [6] relates to Streptococcus pneumoniae. Nature of the assay: Antimicrobial activity against Streptococcus pneumoniae TCH8431 (HM-145) assessed as reduction in microbial growth measured after 20 hrs by CLSI based broth microdilution method. The assay is classed as functional.
For assay [7], the system named is Streptococcus pneumoniae. Nature of the assay: Antimicrobial activity against Streptococcus pneumoniae NP112 (NR-19213) assessed as reduction in microbial growth measured after 20 hrs by CLSI based broth microdilution method. The assay is classed as functional.
Assay [8] deals with Streptococcus pneumoniae. Description: Antimicrobial activity against Streptococcus pneumoniae clinical isolate CUHK-X01 assessed as reduction in microbial growth measured after 20 hrs by CLSI based broth microdilution method. The assay is classed as functional.
For assay [9], the system named is Streptococcus pneumoniae. Nature of the assay: Antimicrobial activity against Streptococcus pneumoniae clinical isolate CUHK-X02 assessed as reduction in microbial growth measured after 20 hrs by CLSI based broth microdilution method. The assay is classed as functional.
The subject of assay [10] is Streptococcus pneumoniae. Nature of the assay: Antimicrobial activity against Streptococcus pneumoniae clinical isolate CUHK-X03 assessed as reduction in microbial growth measured after 20 hrs by CLSI based broth microdilution method. The assay is classed as functional.
For assay [11], the system named is Streptococcus pneumoniae. Description: Antimicrobial activity against Streptococcus pneumoniae clinical isolate CUHK-X04 assessed as reduction in microbial growth measured after 20 hrs by CLSI based broth microdilution method. The assay is classed as functional.
In assay [12] the test system is Bacillus subtilis. Nature of the assay: Antibacterial activity against Bacillus Subtilis assessed as bacterial transcription by measuring delocalization of GFP-tagged RpsB at 1 time MIC incubated for 30 mins by epifluorescence microscopy based analysis. The assay is classed as functional, organism-based. In outline: (§2)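 B. subtilis reporter strains expressing GFP fusions, grown overnight on selective LB agar at 37 °C, then overnight in LB with selective antibiotic and xylose, 37 °C, 180 rpm. Cells mounted on 1.2% agarose, imaged by epifluorescence with 100×/1.45 oil objective, FITC (525/50) filter.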

In assay [13] the test system is Bacillus subtilis. Nature of the assay: Antibacterial activity against Bacillus Subtilis assessed as bacterial transcription by measuring subcellular localization of MreB at 1 time MIC incubated for 30 mins by epifluorescence microscopy based analysis. The assay is classed as functional, organism-based. Summed up: as §2
A short description of assay [14]: Inhibition of Bacillus subtilis LgBiT-fused NusG/C-terminal SmBit fused […] CH protein-protein interaction using […] incubated for 20 mins by luminescence based analysis. Summed up:
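Split-nanoluciferase competition assay with His-tagged proteins expressed in E. coli BL21(DE3) and Ni-purified. C-SmBiT-β'CH (250 nM in PBS) was preincubated with compound for 10 min at 37 °C. N-LgBiT-NusG (250 nM in PBS) was then added and incubated 10 min at 37 °C. Nano-Glo substrate was added and luminescence read. IC50 determined. Triplicate with technical repeats.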

Assay [15] has as its system Bacillus subtilis. Nature of the assay: Antibacterial activity against Bacillus Subtilis assessed as bacterial transcription by measuring delocalization of GFP-tagged RpsB from cell poles towards midcell at 1 time MIC incubated for 30 mins by epifluorescence microscopy based analysis. The assay is classed as functional, organism-based. Summed up: as §2

This passage reports MIC, Activity and IC50 results from ChEMBL document CHEMBL6071151, “Discovery of Inhibitors Targeting Protein-Protein Interaction between Bacterial RNA Polymerase and NusG as Novel Antimicrobials” (J Med Chem, 2024).

Active and inactive are the calls of the source. The calls are words filed in the database; no cut-off is given here.

On to `OC(CNCCOc1ccccc1C(F)(F)F)COc1ccc(C(F)(F)F)cc1` (centres undefined), for which the minimum inhibitory concentration (MIC) in the assay on Enterococcus faecalis was 16 µg/mL; with Staphylococcus aureus [1], 16 µg/mL; in the assay with Staphylococcus aureus [2], 16 µg/mL; with Streptococcus pneumoniae [3], 8 µg/mL; in the assay on Klebsiella pneumoniae it was more than 256 µg/mL; in the assay on Acinetobacter baumannii it was 16 µg/mL. The MIC is more than 256 µg/mL in the assay on Pseudomonas aeruginosa; 32 µg/mL with Enterobacter cloacae; 16 µg/mL in the assay on Escherichia coli; 8 µg/mL in [4]; 8 µg/mL in assay [5]; 8 µg/mL in the assay with Streptococcus pyogenes. The minimal inhibitory concentration (MIC) came to 8 µg/mL in the assay with Streptococcus agalactiae; 8 µg/mL with Streptococcus pneumoniae [6]; 16 µg/mL in the assay on Streptococcus pneumoniae [7]; 16 µg/mL with Streptococcus pneumoniae [8]; 16 µg/mL in the assay on Streptococcus pneumoniae [9]; 8 µg/mL in the assay on Streptococcus pneumoniae [10]. The MIC in the assay on Streptococcus pneumoniae [11] was found to be 8 µg/mL.
On to `Cc1onc(-c2ccccc2)c1C(=O)N[C@@H]1C(=O)N2[C@@H]1SC(C)(C)[C@@H]2C(=O)O` [OXACILLIN], for which the minimum inhibitory concentration (MIC) is 2 µg/mL in the assay on Streptococcus pneumoniae [3], 2 µg/mL in assay [5], 1 µg/mL in the assay on Streptococcus agalactiae and not above 0.062 µg/mL in the assay on Streptococcus pneumoniae [8].
For `CO[C@H]1/C=C/O[C@@]2(C)Oc3c(C)c(O)c4c(O)c(c(/C=N/N5CCN(C)CC5)c(O)c4c3C2=O)NC(=O)/C(C)=C\C=C\[C@H](C)[C@H](O)[C@@H](C)[C@@H](O)[C@@H](C)[C@H](OC(C)=O)[C@@H]1C`, the result in the assay on Bacillus subtilis [12] and with Bacillus subtilis [13] was Active.
For the molecule `CNC(C)[C@@H]1CC[C@@H](N)[C@@H](O[C@H]2[C@H](O)[C@@H](O[C@H]3OC[C@](C)(O)[C@H](NC)[C@H]3O)[C@H](N)C[C@@H]2N)O1.CN[C@@H]1[C@@H](O)[C@@H](O[C@@H]2[C@@H](O)[C@H](O[C@H]3O[C@H](C(C)N)CC[C@H]3N)[C@@H](N)C[C@H]2N)OC[C@]1(C)O.CN[C@@H]1[C@@H](O)[C@@H](O[C@@H]2[C@@H](O)[C@H](O[C@H]3O[C@H](CN)CC[C@H]3N)[C@@H](N)C[C@H]2N)OC[C@]1(C)O` (some centres undefined), the minimal inhibitory concentration (MIC) is 32 µg/mL with Streptococcus pneumoniae [3], not above 0.062 µg/mL in assay [5], 64 µg/mL in the assay with Streptococcus agalactiae and 32 µg/mL in the assay with Streptococcus pneumoniae [8].
Consider `OC(CNCCNc1ccccc1C(F)(F)F)COc1ccc(C(F)(F)F)cc1` (centres undefined), for which the MIC in the assay on Enterococcus faecalis was 16 µg/mL; in the assay on Staphylococcus aureus [1] it was 8 µg/mL; in the assay on Staphylococcus aureus [2], 16 µg/mL; in the assay with Streptococcus pneumoniae [3], 4 µg/mL; in the assay with Klebsiella pneumoniae it was more than 256 µg/mL; in the assay on Acinetobacter baumannii it was 16 µg/mL. Besides, the MIC was more than 256 µg/mL in the assay on Pseudomonas aeruginosa; 32 µg/mL in the assay on Enterobacter cloacae; 16 µg/mL in the assay with Escherichia coli; 16 µg/mL in [4]; 8 µg/mL in [5]; 16 µg/mL with Streptococcus pyogenes. The MIC in the assay with Streptococcus agalactiae came out at 16 µg/mL; in the assay on Streptococcus pneumoniae [6], 4 µg/mL; in the assay with Streptococcus pneumoniae [7], 16 µg/mL; in the assay with Streptococcus pneumoniae [8], 16 µg/mL; in the assay on Streptococcus pneumoniae [9] it was 8 µg/mL; with Streptococcus pneumoniae [10] it was 16 µg/mL. Besides, the MIC in the assay with Streptococcus pneumoniae [11] was determined as 8 µg/mL.
As to `CN[C@H](CC(C)C)C(=O)N[C@H]1C(=O)N[C@@H](CC(N)=O)C(=O)N[C@H]2C(=O)N[C@H]3C(=O)N[C@H](C(=O)N[C@H](C(=O)O)c4cc(O)cc(O)c4-c4cc3ccc4O)[C@H](O)c3ccc(c(Cl)c3)Oc3cc2cc(c3O[C@@H]2O[C@H](CO)[C@@H](O)[C@H](O)[C@H]2O[C@H]2C[C@](C)(N)[C@H](O)[C@H](C)O2)Oc2ccc(cc2Cl)[C@H]1O` [VANCOMYCIN], the MIC in the assay on Streptococcus pneumoniae [3] is 1 µg/mL; in assay [5], 2 µg/mL; in the assay with Streptococcus agalactiae, 1 µg/mL; with Streptococcus pneumoniae [8], 0.5 µg/mL.
H-EGRVATSLREHIKLHN-OH yielded a half-inhibitory concentration (IC50) in [14] of 195 µM.
`CN(C)[C@@H]1C(O)=C(C(N)=O)C(=O)[C@@]2(O)C(O)=C3C(=O)c4c(O)cccc4[C@@](C)(O)[C@H]3C[C@@H]12`: the outcome with Bacillus subtilis [15] was Active.
The same measure, in the same setting: with `O=C(N[C@H](CO)[C@H](O)c1ccc([N+](=O)[O-])cc1)C(Cl)Cl` the entry was “Active”.
On to `OC(CNCCSc1ccccc1C(F)(F)F)CSc1ccc(C(F)(F)F)cc1` (centres undefined), for which the minimal inhibitory concentration (MIC) with Enterococcus faecalis is 8 µg/mL; with Staphylococcus aureus [1], 8 µg/mL; in the assay with Staphylococcus aureus [2], 8 µg/mL; with Streptococcus pneumoniae [3] it was 4 µg/mL; in the assay on Klebsiella pneumoniae it was more than 256 µg/mL; with Acinetobacter baumannii, more than 256 µg/mL. Further, the minimum inhibitory concentration (MIC) in the assay with Pseudomonas aeruginosa was more than 256 µg/mL; in the assay with Enterobacter cloacae, more than 256 µg/mL; in the assay with Escherichia coli, 32 µg/mL; in assay [4], 4 µg/mL; in [5], 4 µg/mL; in the assay on Streptococcus pyogenes it was 8 µg/mL. Besides, the MIC came to 8 µg/mL in the assay on Streptococcus agalactiae; 4 µg/mL in the assay with Streptococcus pneumoniae [6]; 8 µg/mL with Streptococcus pneumoniae [7]; 8 µg/mL in the assay with Streptococcus pneumoniae [8]; 8 µg/mL in the assay on Streptococcus pneumoniae [9]; 4 µg/mL in the assay with Streptococcus pneumoniae [10]. Besides, the MIC with Streptococcus pneumoniae [11] was found to be 8 µg/mL.
